# Laboratory results published in ChEMBL document CHEMBL3259621, “Novel merosesquiterpene exerts a potent antitumor activity against breast cancer cells in vitro and in vivo” (Eur J Med Chem, 2014).
# Activity calls are given as the source filed them. No cut-off for these calls is given here.
# How the values were obtained:
# MCF7 [1] = test: Cell cycle arrest in human MCF7 cells assessed as accumulation at G2-M phase at 2 uM after 24 hrs by propidium iodide/RNAse staining-based FACS analysis (reference value: 8.20 %); type: functional
# MCF7 [2] = test: Induction of apoptosis in human MCF7 cells assessed as early apoptotic cells at 2 uM after 48 hrs by annexin V staining-based flow cytometry (reference value: 0.205 %); type: functional
# MCF7 [3] = test: Induction of apoptosis in human MCF7 cells assessed as apoptotic cells at 1 uM after 48 hrs by annexin V staining-based flow cytometry (reference value: 3.44 %); type: functional
# MCF7 [4] = test: Induction of apoptosis in human MCF7 cells assessed as apoptotic cells at 2 uM after 48 hrs by annexin V staining-based flow cytometry (reference value: 3.44 %); type: functional
# MCF7 [5] = test: Induction of apoptosis in human MCF7 cells assessed as apoptotic cells at 3 uM after 48 hrs by annexin V staining-based flow cytometry (reference value: 3.44 %); type: functional
# MCF7 [6] = test: Induction of apoptosis in human MCF7 cells assessed as reduction in cyclin B1 protein expression at 2 uM after 16 hrs by Western blotting analysis; type: functional; set-up: scale not given: the % may be the effect or the level left
# Outline: (§1)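 MCF-7 seeded at 5 × 10⁴/cm² and exposed at 24 h to 2 µM compound for 0, 4, 8, 16 and 24 h. Lysates separated on 12% SDS gels, transferred to nitrocellulose, blocked in 5% milk. Primary antibodies applied overnight at 4 °C, then secondary 1 h at room temperature. Detection by ECL chemiluminescence with β-actin as loading reference.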
# MCF7 [7] = test: Induction of apoptosis in human MCF7 cells assessed as reduction in total pRb protein expression at 2 uM after 16 hrs by Western blotting analysis relative to control; type: functional; set-up: scale not given: the % may be the effect or the level left
# Outline: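 MCF-7 seeded at 5 × 10⁴ cells/cm², exposed after 24 h to 2 µM for 0, 4, 8, 16 and 24 h. Lysed in SDS sample buffer, run on 12% acrylamide gels, transferred to nitrocellulose and blocked with 5% milk. Primary antibodies overnight at 4 °C (total or phospho-pRb, β-actin), secondary 1 h at room temperature, ECL chemiluminescence detection.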
# MCF7 [8] = test: Induction of apoptosis in human MCF7 cells assessed as reduction in c-myc expression at 2 uM after 24 hrs by Western blotting analysis relative to control; type: functional; set-up: scale not given: the % may be the effect or the level left; outline: as §1
# MCF7 [9] = test: Induction of apoptosis in human MCF7 cells assessed as increase in p27 expression at 2 uM after 4 to 24 hrs by Western blotting analysis relative to control; type: functional, cell-based; outline: as §1
# MCF7 [10] = test: Induction of apoptosis in human MCF7 cells assessed as increase in PARP cleavage at 2 uM after 4 to 24 hrs by Western blotting analysis relative to control; type: functional, cell-based; outline: as §1
# [11] = biological target: Mitogen-activated protein kinase; ERK1/ERK2 (Homo sapiens) (UniProt P27361+P28482); test: Increase of p44/42 MAPK phosphorylation in human MCF7 cells at 2 uM up to 4 hrs by Western blotting analysis relative to control; type: cell-based; outline: as §1
# Mus musculus [12] = test: Toxicity in C57BL/6 mouse allografted with mouse E0771 cells assessed as hair loss at 5 to 15 mg/kg, po; type: organism-based; set-up: dose 5-15 mg/kg, route oral; details: in vivo
# Outline: (§2)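 C57BL/6 mice (10 per group) injected subcutaneously in the right side with 1 × 10⁶ E0771 cells. At day 9, with tumours at 75 mm³, mice were randomised to oral vehicle (1% methylcellulose) or 5, 10 or 15 mg/kg on six occasions. Animals were monitored to day 42 for survival and for signs of toxicity such as hair loss or diarrhoea.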
# Mus musculus [13] = test: Toxicity in C57BL/6 mouse allografted with mouse E0771 cells assessed as diarrhea at 5 to 15 mg/kg, po; type: organism-based; set-up: dose 5-15 mg/kg, route oral; details: in vivo; outline: as §2
# MCF7 [14] = test: Cytotoxicity against human MCF7 cells assessed as reduction in cell viability after 3 days by SRB assay; type: functional, cell-based
# Outline: (§3)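 MCF-7 seeded at high density (5 × 10⁴/cm²) and treated at 24 h with compound for 3 days, with or without 20 mM NAC. Viable cells quantified by sulforhodamine B staining, OD 492 nm. Viability reduction expressed versus untreated controls.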
# [15] = Cytotoxicity against mouse E0771 cells after 3 days by SRB assay; type: functional, cell-based; details: E0771, 72 h
# Outline: (§4)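 Cells seeded at 5 × 10³ cells/cm² in quadruplicate and, after 24 h, treated with increasing concentrations for 3 days. Compounds diluted from DMSO stock, final DMSO <0.1% v/v. Cells were fixed with cold 10% TCA, stained with 0.4% sulforhodamine B in 1% acetic acid, and dye solubilised in 10 mM Tris-base pH 10.5. OD read at 492 nm. IC50 obtained by linear interpolation on a semi-log dose-response curve.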
# A549 = test: Cytotoxicity against human A549 cells after 3 days by SRB assay; type: functional, cell-based; details: A549, 72 h
# Outline: (§5)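 Cells seeded in quadruplicate at 5 × 10³ cells/cm². Compound added at 24 h over increasing concentrations for 3 days. Cells fixed with cold 10% TCA, stained with 0.4% sulforhodamine B in 1% acetic acid, dye solubilized in 10 mM Tris pH 10.5, OD read at 492 nm. IC50 taken by linear interpolation of the semi-log dose-response curve. DMSO below 0.1% final.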
# T84 = test: Cytotoxicity against human T84 cells after 3 days by SRB assay; type: functional, cell-based; details: T84, 72 h; outline: as §5
# T47D = test: Cytotoxicity against human T47D cells after 3 days by SRB assay; type: functional, cell-based; details: 72 h; outline: as §4
# HT-29 = test: Cytotoxicity against human HT-29 cells after 3 days by SRB assay; type: functional, cell-based; details: HT-29, 72 h; outline: as §4
# RKO = test: Cytotoxicity against human RKO cells after 3 days by SRB assay; type: functional, cell-based; details: 72 h; outline: as §4
# SW480 = test: Cytotoxicity against human SW480 cells after 3 days by SRB assay; type: functional, cell-based; details: SW480, 72 h; outline: as §4
# [16] = Cytotoxicity against human CCD-18Co cells after 3 days by SRB assay; type: cell-based; details: 72 h; outline: as §4
# [17] = Therapeutic index, ratio of IC50 for human MCF10A cells to IC50 for human MCF7 cells; type: cell-based, MCF-10A; details: MCF10A cells versus MCF7 cells, read-out: Ratio IC50
# [18] = Therapeutic index, ratio of IC50 for human MCF10A cells to IC50 for mouse E0771 cells; type: cell-based, MCF-10A; details: MCF10A cells versus E0771 cells, read-out: Ratio IC50
# [19] = Therapeutic index, ratio of IC50 for human CCD-18Co cells to IC50 for human T84 cells; type: cell-based, T84; CCD-18Co; details: CCD-18Co cells versus T84 cells, read-out: Ratio IC50
# MCF7 [20] = test: Cytotoxicity against human MCF7 cells assessed as reduction in cell viability at 1 uM after 3 days by SRB assay relative to control; type: functional; outline: as §3
# MCF7 [21] = test: Cytotoxicity against human MCF7 cells at 1 to 3 uM after 3 days by SRB assay in presence of NAC; type: functional, cell-based; outline: as §3
# MCF7 [22] = test: Cell cycle arrest in human MCF7 cells assessed as accumulation at G0-G1 phase at 2 uM after 24 hrs by propidium iodide/RNAse staining-based FACS analysis (reference value: 42.34 %); type: functional
# MCF7 [23] = test: Cell cycle arrest in human MCF7 cells assessed as accumulation at G0-G1 phase at 3 uM after 24 hrs by propidium iodide/RNAse staining-based FACS analysis (reference value: 42.34 %); type: functional
# MCF7 [24] = test: Cell cycle arrest in human MCF7 cells assessed as accumulation at S phase at 2 uM after 24 hrs by propidium iodide/RNAse staining-based FACS analysis (reference value: 49.46 %); type: functional
# Mitogen-activated protein kinase; ERK1/ERK2 (Homo sapiens), sequence (P27361 whole entry, looked up): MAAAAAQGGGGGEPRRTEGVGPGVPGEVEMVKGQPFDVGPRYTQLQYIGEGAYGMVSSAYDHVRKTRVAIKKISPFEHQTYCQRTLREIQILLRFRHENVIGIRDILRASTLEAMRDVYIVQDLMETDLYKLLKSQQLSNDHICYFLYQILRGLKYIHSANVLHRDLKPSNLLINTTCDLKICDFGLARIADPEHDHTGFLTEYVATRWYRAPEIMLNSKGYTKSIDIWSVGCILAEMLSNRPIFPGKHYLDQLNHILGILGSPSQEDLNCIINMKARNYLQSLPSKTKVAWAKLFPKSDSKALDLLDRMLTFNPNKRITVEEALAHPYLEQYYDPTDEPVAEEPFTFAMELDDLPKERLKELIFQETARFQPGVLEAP
# Mitogen-activated protein kinase; ERK1/ERK2 (Homo sapiens), sequence (P28482 whole entry, looked up): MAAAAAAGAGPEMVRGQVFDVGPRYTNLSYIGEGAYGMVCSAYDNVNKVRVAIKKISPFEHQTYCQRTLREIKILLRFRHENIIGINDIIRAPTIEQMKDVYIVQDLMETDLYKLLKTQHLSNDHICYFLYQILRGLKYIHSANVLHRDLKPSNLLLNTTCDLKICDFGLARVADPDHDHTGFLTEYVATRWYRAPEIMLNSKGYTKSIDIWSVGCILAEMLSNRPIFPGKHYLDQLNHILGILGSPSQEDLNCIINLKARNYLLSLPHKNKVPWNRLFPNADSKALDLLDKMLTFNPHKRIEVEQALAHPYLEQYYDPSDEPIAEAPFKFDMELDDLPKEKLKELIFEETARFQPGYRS
smiles,measurement,setting,value
C=C1CC[C@@H]2[C@](C)(CCC[C@]2(C)C(=O)OC)[C@H]1Cc1c(C)ccc2c1C(=O)C=CC2=O,Activity,MCF7 [1],19.25%
same,Activity,MCF7 [2],12.5%
same,Activity,MCF7 [3],11.07%
same,Activity,MCF7 [4],29.13%
same,Activity,MCF7 [5],57.8%
same,Activity,MCF7 [6],6%
same,Activity,MCF7 [7],90%
same,Activity,MCF7 [8],80%
same,Activity,MCF7 [9],Active
same,Activity,MCF7 [10],Active
same,Activity,[11],Active
same,Activity,Mus musculus [12],Non-toxic
same,Activity,Mus musculus [13],Non-toxic
same,Activity,MCF7 [14],Dose-dependent effect
same,IC50,[15],390 nM
same,IC50,A549,1380 nM
same,IC50,T84,560 nM
same,IC50,T47D,630 nM
same,IC50,HT-29,1970 nM
same,IC50,RKO,590 nM
same,IC50,SW480,920 nM
same,IC50,[16],330 nM
same,selectivity ratio,[17],9
same,selectivity ratio,[18],8.08
same,selectivity ratio,[19],0.59
same,viability,MCF7 [20],90.21%
same,Activity,MCF7 [21],inactive
same,Activity,MCF7 [22],66.6%
same,Activity,MCF7 [23],75.7%
same,Activity,MCF7 [24],29.15%
